The target in one series is T1, Cytochrome P450 1A1 (Homo sapiens, UniProt P04798).
T1 sequence (P04798 whole entry): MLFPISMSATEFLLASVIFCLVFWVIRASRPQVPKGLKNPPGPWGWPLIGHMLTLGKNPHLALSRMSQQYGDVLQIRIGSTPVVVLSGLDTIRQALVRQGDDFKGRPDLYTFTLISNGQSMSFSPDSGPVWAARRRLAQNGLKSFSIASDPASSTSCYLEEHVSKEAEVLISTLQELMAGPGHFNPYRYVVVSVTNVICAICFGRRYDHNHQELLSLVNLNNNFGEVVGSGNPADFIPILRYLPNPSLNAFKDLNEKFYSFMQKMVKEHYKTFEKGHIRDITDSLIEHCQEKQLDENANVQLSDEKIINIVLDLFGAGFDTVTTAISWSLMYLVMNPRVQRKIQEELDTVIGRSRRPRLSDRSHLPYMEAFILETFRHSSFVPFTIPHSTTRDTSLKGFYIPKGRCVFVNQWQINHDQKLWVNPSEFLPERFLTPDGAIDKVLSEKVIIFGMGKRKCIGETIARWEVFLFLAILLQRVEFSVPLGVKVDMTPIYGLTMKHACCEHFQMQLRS
Briefly: Drug level treated with 5-((R)-4-((R)-3-Methylmorpholino)-5a,6,8,9-tetrahydro-5H-pyrimido[5',4':4,5]pyrrolo[2,1-c][1,4]oxazin-2-yl)pyrimidin-2-amine assessed as recombinant human CYP1A1-mediated compound formation incubated for 60 mins by LC/MS analysis. It counts as ADME. Conditions: recombinant enzyme, 1 h. Summed up:
(§1)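 Human recombinant CYP1A1 or CYP1A2 Supersomes (25 pmol/mL) incubated with compound at 1 μM (0.25% DMSO) plus NADP+-regenerating cofactors at 37 °C for 60 min. Reaction stopped with ACN containing internal standard. Parent and metabolites expressed as percentage of total peak areas.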

For another series, the target named is T2, Cytochrome P450 1A2 (Homo sapiens, UniProt P05177).
T2 sequence (P05177 whole entry): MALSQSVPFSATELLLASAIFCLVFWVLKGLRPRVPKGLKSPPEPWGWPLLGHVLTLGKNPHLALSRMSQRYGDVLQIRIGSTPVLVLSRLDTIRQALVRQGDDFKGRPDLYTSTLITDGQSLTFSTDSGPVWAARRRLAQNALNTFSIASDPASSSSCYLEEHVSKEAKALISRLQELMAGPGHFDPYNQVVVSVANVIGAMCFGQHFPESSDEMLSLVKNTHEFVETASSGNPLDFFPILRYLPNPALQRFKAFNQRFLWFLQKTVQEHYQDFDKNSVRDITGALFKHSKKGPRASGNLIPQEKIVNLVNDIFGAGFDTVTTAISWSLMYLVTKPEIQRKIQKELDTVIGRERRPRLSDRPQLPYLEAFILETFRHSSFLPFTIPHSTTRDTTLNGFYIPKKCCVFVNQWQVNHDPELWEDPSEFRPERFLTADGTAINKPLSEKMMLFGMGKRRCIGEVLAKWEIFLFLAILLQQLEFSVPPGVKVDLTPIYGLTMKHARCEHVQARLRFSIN
Briefly: Drug level treated with 5-((R)-4-((R)-3-Methylmorpholino)-5a,6,8,9-tetrahydro-5H-pyrimido[5',4':4,5]pyrrolo[2,1-c][1,4]oxazin-2-yl)pyrimidin-2-amine assessed as recombinant human CYP1A2-mediated compound formation incubated for 60 mins by LC/MS analysis. It counts as ADME. Conditions: recombinant enzyme, 1 h. Summed up:
as §1

Drawing on ChEMBL document CHEMBL4321805, “A Conformational Restriction Strategy for the Identification of a Highly Selective Pyrimido-pyrrolo-oxazine mTOR Inhibitor” (J Med Chem, 2019), this text covers Drug metabolism for one compound.

Consider `CC(C=O)N(CCO)c1nc(-c2cnc(N)nc2)nc2c1C[C@@H]1COCCN21` (some centres not stated), for which the Drug metabolism entry on Cytochrome P450 1A1 and at Cytochrome P450 1A2 was “Metabolite_Detected” throughout.
